Reference: ChEMBL document CHEMBL4342526, “Exploration of the Structural Space in 4(3H)-Quinazolinone Antibacterials” (J Med Chem, 2020)
Converted amounts (≈) assume the structure as drawn.

Columns and labels:
Staphylococcus aureus [1] = assay: Antibacterial activity against multi-drug resistant mecA-positive Staphylococcus aureus ATCC 27660 measured after 16 to 20 hrs by microdilution method; format: functional
How it was run: (§1)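 CLSI broth microdilution; two-fold serial compound dilutions in triplicate in cation-adjusted Mueller–Hinton broth with 2% NaCl, inoculum 5 × 10^5 CFU/mL; 37 °C for 16–20 h; MIC = lowest concentration with no visible growth.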

[2] = Clearance in ICR mouse at 5 mg/kg, iv by UV-UPLC analysis; format: ADME, organism-based; conditions: in vivo
How it was run: (§2)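 Female ICR mice, 6–8 weeks old, 20–25 g. Each received 50 μL by tail-vein injection (5 or 10 mg/kg) of a filter-sterilized 2 or 4 mg/mL solution in 20% DMSO/10% Tween-80/70% water. Terminal blood was collected and plasma harvested by centrifugation. Plasma was precipitated with acetonitrile containing internal standard, and the supernatant was analyzed by C18 UPLC with UV detection at 285 nm.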

Staphylococcus aureus [3] = assay: Antibacterial activity against Staphylococcus aureus ATCC 29213 measured after 16 to 20 hrs in presence of bovine serum albumin by microdilution method; format: functional
How it was run: (§3)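 S. aureus ATCC29213 MIC was run by CLSI microdilution in cation-adjusted Mueller–Hinton broth plus 2% NaCl, with and without 0.5% bovine serum albumin. Compounds were two-fold serially diluted in triplicate, inoculum was 5 × 10^5 CFU/mL, and plates were incubated at 37 °C for 16–20 h. The endpoint was the lowest concentration with no visible growth.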

HeLa = assay: Cytotoxicity against human HeLa cells assessed as reduction in cell viability measured after 16 hrs by XTT assay; format: cell-based
How it was run: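 HeLa cells (ATCC CCL-2), run in triplicate. Viability was read by XTT, and IC50 was obtained by nonlinear regression.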

[4] = Protein binding in human plasma at 10 uM measured after 6 hrs UV-UPLC based rapid equilibrium dialysis method; format: ADME, cell-free
How it was run: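 Rapid equilibrium dialysis: human plasma was cleared by centrifugation and spiked from a 1 mM DMSO stock to a final 10 μM, against 0.1 M PBS pH 7.4. Dialysis ran 6 h at 37 °C with orbital shaking. Buffer (free) and plasma (total) aliquots were mixed with internal standard in acetonitrile and measured by UPLC-UV at 285 nm. B% = (Cp−Cf)/Cp×100.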

Staphylococcus aureus [5] = assay: Antibacterial activity against clindamycin/erythromycin/spectinomycin-resistant mec-positive Staphylococcus aureus NRS70 measured after 16 to 20 hrs by microdilution method; format: functional; how it was run: as §1
[6] = Clearance in ICR mouse at 5 mg/kg, iv by UV-UPLC analysis relative to hepatic blood flow; format: ADME, organism-based; conditions: in vivo; how it was run: as §2
[7] = AUC (0 to last) in ICR mouse at 5 mg/kg, iv by UV-UPLC analysis; format: ADME, organism-based; set-up: dose 5 mg/kg, route intravenous, time 0 - last; conditions: in vivo; how it was run: as §2
Staphylococcus aureus [8] = assay: Antibacterial activity against Staphylococcus aureus ATCC 29213 measured after 16 to 20 hrs by microdilution method; format: functional
How it was run: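 CLSI broth microdilution: two-fold serial dilutions in triplicate in cation-adjusted Mueller–Hinton broth with 2% NaCl, inoculum 5 × 10^5 CFU/mL, incubated at 37 °C for 16–20 h. MIC is the lowest concentration preventing visible growth.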

Staphylococcus aureus [9] = assay: Antibacterial activity against multi-drug resistant mecA-positive Staphylococcus aureus NRS119 measured after 16 to 20 hrs by microdilution method; format: functional; how it was run: as §1
Staphylococcus aureus [10] = assay: Selectivity ratio of MIC for Staphylococcus aureus ATCC 29213 in presence of bovine serum albumin to MIC for Staphylococcus aureus ATCC 29213 in absence of bovine serum albumin; format: functional; how it was run: as §3
[11] = Selectivity index, ratio of IC50 for human HeLa cells to MIC for clindamycin/erythromycin/spectinomycin-resistant mec-positive Staphylococcus aureus NRS70; format: toxicity
How it was run: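 HeLa cytotoxicity by XTT assay in triplicate, IC50 by nonlinear regression; ratio IC50 over broth microdilution MIC against NRS70.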

Staphylococcus aureus [12] = assay: Antibacterial activity against multi-drug resistant mec-positive Staphylococcus aureus USA300 measured after 16 to 20 hrs by microdilution method; format: functional; how it was run: as §1
[13] = Solubility of the compound in water; format: physicochemical; conditions: buffer

| SMILES | MIC (Staphylococcus aureus [1]) | clearance [2] | MIC (Staphylococcus aureus [3]) | IC50 (HeLa) | PPB [4] | MIC (Staphylococcus aureus [5]) | CL [6] | AUC(0-t) [7] | MIC (Staphylococcus aureus [8]) | MIC (Staphylococcus aureus [9]) | selectivity ratio (Staphylococcus aureus [10]) | selectivity ratio [11] | MIC (Staphylococcus aureus [12]) | solubility [13] |
| --- | --- | --- | --- | --- | --- | --- | --- | --- | --- | --- | --- | --- | --- | --- |
| N#Cc1ccc(/C=C/c2nc3ccccc3c(=O)n2-c2cccc(S(N)(=O)=O)c2)cc1 | 0.06 µg/mL (≈ 0.14 µM) | 98 mL/min/kg | 0.5 µg/mL | > 64 µg/mL | 97.1% | 0.06 µg/mL (≈ 0.14 µM) | > 10% | 850 ng·h/mL | 0.25 µg/mL (≈ 0.583 µM) | 0.125 µg/mL (≈ 0.292 µM) | <=4 | > 1070 | 0.06 µg/mL (≈ 0.14 µM) |  |
| O=C(O)c1cccc(-n2c(/C=C/c3ccc(Cl)cc3)nc3ccccc3c2=O)c1 | 0.25 µg/mL (≈ 0.621 µM) |  | 1 µg/mL | 50 µg/mL (≈ 124 µM) | > 99.9% | 0.25 µg/mL (≈ 0.621 µM) |  |  | 0.25 µg/mL (≈ 0.621 µM) | 0.125 µg/mL (≈ 0.31 µM) | <=4 | 200 | 0.125 µg/mL (≈ 0.31 µM) |  |
| N#Cc1ccc(/C=C/c2nc3ccccc3c(=O)n2-c2cc(C(=O)O)ccc2Cl)cc1 | 2 µg/mL (≈ 4.67 µM) |  | 16 µg/mL | > 128 µg/mL | > 99.9% | 2 µg/mL (≈ 4.67 µM) |  |  | 2 µg/mL (≈ 4.67 µM) | 2 µg/mL (≈ 4.67 µM) |  | > 64 | 1 µg/mL (≈ 2.34 µM) |  |
| O=C(O)c1cccc(-n2c(/C=C/c3ccc(I)cc3)nc3ccccc3c2=O)c1 | 0.5 µg/mL (≈ 1.01 µM) |  | 16 µg/mL | 100 µg/mL (≈ 202 µM) | > 99.9% | 0.5 µg/mL (≈ 1.01 µM) |  |  | 0.5 µg/mL (≈ 1.01 µM) | 2 µg/mL (≈ 4.05 µM) |  | 200 | 0.25 µg/mL (≈ 0.506 µM) |  |
| C#Cc1ccc(/C=C/c2nc3ccccc3c(=O)n2-c2cccc(S(N)(=O)=O)c2)cc1 |  | 28.2 mL/min/kg | 0.5 µg/mL | 61 µg/mL (≈ 143 µM) | 98.2% |  | > 10% | 2970 ng·h/mL |  | 0.06 µg/mL (≈ 0.14 µM) |  | 1020 |  |  |
| N#Cc1ccc(/C=C/c2nc3ccccc3c(=O)n2-c2ccccc2O)cc1 | 0.25 µg/mL (≈ 0.684 µM) |  | 0.125 µg/mL | 40 µg/mL (≈ 109 µM) | 98.1% | 0.06 µg/mL (≈ 0.164 µM) |  |  | 0.015 µg/mL (≈ 0.0411 µM) |  |  | 667 | 0.03 µg/mL (≈ 0.0821 µM) | Insoluble |
| N#Cc1ccc(CSc2nc3ccccc3c(=O)n2-c2cccc(C(=O)O)c2)cc1 |  |  | 8 µg/mL | 78 µg/mL (≈ 189 µM) | > 99.9% |  |  |  | 2 µg/mL (≈ 4.84 µM) |  | <=4 | 39 |  |  |
| O=C(O)c1cccc(-n2c(/C=C/c3cc(Cl)cs3)nc3ccccc3c2=O)c1 | 2 µg/mL (≈ 4.89 µM) |  | 32 µg/mL | 140 µg/mL (≈ 342 µM) | > 99.9% | 2 µg/mL (≈ 4.89 µM) |  |  | 4 µg/mL (≈ 9.78 µM) | 1 µg/mL (≈ 2.45 µM) |  | 70 | 4 µg/mL (≈ 9.78 µM) |  |
| N#Cc1ccc(/C=C/c2nc3ccccc3c(=O)n2-c2cccc(C(=O)O)c2)s1 | 4 µg/mL (≈ 10 µM) |  | 32 µg/mL | 110 µg/mL (≈ 275 µM) | 99.2% | 4 µg/mL (≈ 10 µM) |  |  | 4 µg/mL (≈ 10 µM) | 4 µg/mL (≈ 10 µM) |  | 28 | 4 µg/mL (≈ 10 µM) |  |
| N#Cc1ccc(/C=C/c2nc3ccccc3c(=O)n2-c2cccc(NC(=O)C(F)(F)F)c2)cc1 | 0.06 µg/mL (≈ 0.13 µM) |  | 32 µg/mL | > 128 µg/mL | > 99.9% | 0.06 µg/mL (≈ 0.13 µM) |  |  | 2 µg/mL (≈ 4.34 µM) | 1 µg/mL (≈ 2.17 µM) |  | > 2130 | 0.06 µg/mL (≈ 0.13 µM) |  |
| N#Cc1ccc(/C=C/c2nc3ccccc3c(=O)n2-c2ccc[n+]([O-])c2)cc1 | 2 µg/mL (≈ 5.46 µM) |  | 32 µg/mL | > 128 µg/mL | 67.9% | 1 µg/mL (≈ 2.73 µM) |  |  | 2 µg/mL (≈ 5.46 µM) | 4 µg/mL (≈ 10.9 µM) |  | > 128 | 1 µg/mL (≈ 2.73 µM) | Insoluble |
| O=C(O)c1cccc(-n2c(/C=C/c3ccc(Br)s3)nc3ccccc3c2=O)c1 | 0.5 µg/mL (≈ 1.1 µM) |  | 2 µg/mL | 190 µg/mL (≈ 419 µM) | > 99.9% | 0.5 µg/mL (≈ 1.1 µM) |  |  | 0.25 µg/mL (≈ 0.551 µM) | 4 µg/mL (≈ 8.82 µM) |  | 380 | 0.5 µg/mL (≈ 1.1 µM) |  |
| N#Cc1ccc(/C=C/c2nc3ccccc3c(=O)n2-c2cccc(C(N)=O)c2)cc1 |  |  | 16 µg/mL | > 128 µg/mL | 97.1% |  |  |  | 2 µg/mL (≈ 5.1 µM) | 32 µg/mL (≈ 81.5 µM) |  | > 64 | 1 µg/mL (≈ 2.55 µM) | Insoluble |
| O=C(O)c1cccc(-n2c(CCc3ccc(F)cc3)nc3ccccc3c2=O)c1 | 4 µg/mL (≈ 10.3 µM) |  | 8 µg/mL | 79 µg/mL (≈ 203 µM) | > 99.9% |  |  |  | 2 µg/mL (≈ 5.15 µM) | 4 µg/mL (≈ 10.3 µM) | <=4 | 40 | 1 µg/mL (≈ 2.57 µM) |  |
| Cc1ccc(C(=O)O)cc1-n1c(/C=C/c2ccc(C#N)cc2)nc2ccccc2c1=O | 4 µg/mL (≈ 9.82 µM) |  | 16 µg/mL | 60 µg/mL (≈ 147 µM) | > 99.9% | 4 µg/mL (≈ 9.82 µM) |  |  | 2 µg/mL (≈ 4.91 µM) | 4 µg/mL (≈ 9.82 µM) |  | 15 | 1 µg/mL (≈ 2.45 µM) |  |
| CS(=O)(=O)Nc1cccc(-n2c(NCc3ccc(C#N)cc3)nc3ccccc3c2=O)c1 | 0.125 µg/mL (≈ 0.281 µM) |  | 1 µg/mL | 62 µg/mL (≈ 139 µM) | > 99.9% | 0.25 µg/mL (≈ 0.561 µM) |  |  | 0.125 µg/mL (≈ 0.281 µM) | 0.25 µg/mL (≈ 0.561 µM) |  | 248 | 0.25 µg/mL (≈ 0.561 µM) |  |
| N#Cc1ccc(/C=C/c2nc3ccccc3c(=O)n2-c2cccc(CNC(=O)C(F)(F)F)c2)cc1 | 64 µg/mL (≈ 135 µM) |  | 8 µg/mL | 150 µg/mL (≈ 316 µM) | > 99.9% | 64 µg/mL (≈ 135 µM) |  |  | 0.5 µg/mL (≈ 1.05 µM) |  |  | 2 | 4 µg/mL (≈ 8.43 µM) |  |
